Laboratory results from ChEMBL document CHEMBL2439973, “Discovery of VU0409106: A negative allosteric modulator of mGlu5 with activity in a mouse model of anxiety” (Bioorg Med Chem Lett, 2013).
Activity calls are given as the source filed them. No cut-off for these calls is given here.

Assays:
[1] = species: Rattus norvegicus; assay: Displacement of [3H]-Idazoxan from central-type imidazoline I2 receptor in rat cerebral cortex at 10 uM relative to control; format: tissue-based
How it was run: (§1)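 Tested once at 10 μM in a commercial radioligand binding panel of 68 GPCRs, ion channels, kinases and transporters. Activity is given as displacement of each radioligand relative to control.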

[2] = test system: IMR-32; assay: Displacement of [125I] Epibatidine from nicotinic acetylcholine receptor in human IMR32 cells at 10 uM relative to control; format: cell-based; how it was run: as §1
[3] = species: Oryctolagus cuniculus; assay: Displacement of [3H]-alpha,beta-Methylene-ATP from purinergic P2x receptor in rabbit urinary bladder at 10 uM relative to control
[4] = biological target: Prostaglandin E2 receptor EP4 subtype (Homo sapiens) (UniProt P35408); assay: Displacement of [3H]-PGE2 from human recombinant prostanoid EP4 receptor expressed in rat Chem-1 cells at 10 uM relative to control; format: cell-based
[5] = biological target: 5-hydroxytryptamine receptor 2B (Homo sapiens) (UniProt P41595); assay: Displacement of [3H]-Lysergic acid diethylamide from human recombinant 5-HT2B receptor expressed in CHO-K1 cells at 10 uM relative to control; format: cell-based; how it was run: as §1
[6] = biological target: Metabotropic glutamate receptor 1 (Rattus norvegicus) (UniProt P23385); assay: Allosteric modulation of rat mGlu1 receptor expressed in HEK293 cells assessed as effect on glutamate-induced calcium mobilization at 10 uM; format: functional, cell-based
[7] = species: Rattus norvegicus; assay: Displacement of [3H]-Flunitrazepam from central-type GABAA receptor flunitrazepam binding site in cerebellum-less rat brain homogenate at 10 uM relative to control; format: tissue-based; how it was run: as §1
[8] = species: Rattus norvegicus; assay: Displacement of [35S]-ATP-alpha-S from purinergic P2Y receptor in rat brain at 10 uM relative to control; format: tissue-based; how it was run: as §1
[9] = species: Mus musculus; assay: Displacement of [3H]-PDBu from phorbol ester receptor in mouse brain at 10 uM relative to control; format: tissue-based; how it was run: as §1
[10] = test system: Mus musculus; assay: Anxiolytic activity in ip dosed Harlan CD-1 mouse assessed as inhibition of marble burying behavior; format: functional, organism-based
How it was run: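 Marble burying in mice with deep bedding; compound given IP at a range of doses with 15 min pretreatment, n = 8 per dose; marbles buried counted, brain samples collected right after testing for exposure; comparison to vehicle by Dunnett's test.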

[11] = biological target: Endothelin-1 receptor (Homo sapiens) (UniProt P25101); assay: Displacement of [125I]-Endothelin-1 from human recombinant ETA receptor expressed in CHO-K1 cells at 10 uM relative to control; format: cell-based; how it was run: as §1
[12] = biological target: Alpha-2A adrenergic receptor (Homo sapiens) (UniProt P08913); assay: Displacement of [3H]-Rauwolscine from human recombinant adrenergic alpha2A receptor expressed in CHO-K1 cells at 10 uM relative to control; format: cell-based
Chain of Alpha-2A adrenergic receptor (Homo sapiens) (P08913 whole entry): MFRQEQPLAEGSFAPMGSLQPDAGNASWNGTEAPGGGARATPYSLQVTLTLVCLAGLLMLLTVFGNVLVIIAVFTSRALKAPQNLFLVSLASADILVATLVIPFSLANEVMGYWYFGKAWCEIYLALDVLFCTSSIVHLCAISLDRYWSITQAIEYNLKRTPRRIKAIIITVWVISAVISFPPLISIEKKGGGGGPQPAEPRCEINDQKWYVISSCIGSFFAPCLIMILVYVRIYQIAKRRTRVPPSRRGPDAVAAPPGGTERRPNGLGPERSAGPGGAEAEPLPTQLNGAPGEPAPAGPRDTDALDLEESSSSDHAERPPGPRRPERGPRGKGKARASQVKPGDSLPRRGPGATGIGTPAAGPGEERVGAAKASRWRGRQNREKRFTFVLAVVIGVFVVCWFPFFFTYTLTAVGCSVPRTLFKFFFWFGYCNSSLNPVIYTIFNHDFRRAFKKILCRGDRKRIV

[13] = biological target: 5-hydroxytryptamine receptor 1A (Homo sapiens) (UniProt P08908); assay: Displacement of [3H]-8-OH-DPAT from human recombinant 5-HT1A receptor expressed in CHO-K1 cells at 10 uM relative to control; format: cell-based; how it was run: as §1
Chain of 5-hydroxytryptamine receptor 1A (Homo sapiens) (P08908 whole entry): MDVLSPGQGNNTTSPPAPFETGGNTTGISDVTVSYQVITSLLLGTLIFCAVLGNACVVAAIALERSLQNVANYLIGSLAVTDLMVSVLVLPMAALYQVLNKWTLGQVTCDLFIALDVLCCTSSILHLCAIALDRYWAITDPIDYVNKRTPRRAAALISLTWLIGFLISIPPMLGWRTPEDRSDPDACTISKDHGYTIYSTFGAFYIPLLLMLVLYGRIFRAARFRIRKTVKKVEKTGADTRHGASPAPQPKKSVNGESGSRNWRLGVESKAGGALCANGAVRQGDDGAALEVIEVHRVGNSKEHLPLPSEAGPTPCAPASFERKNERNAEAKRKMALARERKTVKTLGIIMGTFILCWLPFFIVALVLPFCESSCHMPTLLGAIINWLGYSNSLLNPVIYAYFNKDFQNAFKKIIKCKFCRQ

[14] = test system: Brain; assay: AUC in CD-1 mouse brain at 10 mg/kg, ip by LC-MS/MS analysis; format: ADME, organism-based; design: dose 10 mg/kg, route intraperitoneal; conditions: in vivo
[15] = species: Rattus norvegicus; assay: Displacement of [3H]-GABA from GABA transporter in rat cerebral cortex at 10 uM relative to control; format: tissue-based; how it was run: as §1
[16] = biological target: B1 bradykinin receptor (Homo sapiens) (UniProt P46663); assay: Displacement of [3H]-(Des-Arg10)-Kallidin from bradykinin B1 receptor in human IMR90 cells at 10 uM relative to control; format: cell-based; conditions: IMR-90; how it was run: as §1
[17] = biological target: Metabotropic glutamate receptor 2 (Rattus norvegicus) (UniProt P31421); assay: Allosteric modulation of rat mGlu2 receptor expressed in HEK293 cells coexpressing G protein-activated inward rectifier potassium channel assessed as effect on glutamate-induced thallium flux at 10 uM; format: cell-based
[18] = species: Mesocricetus auratus; assay: Displacement of [3H]-Glyburide from ATP-sensitive potassium channel in hamster pancreatic HIT-T15 beta cells at 10 uM relative to control; how it was run: as §1
[19] = biological target: Metabotropic glutamate receptor 6 (Rattus norvegicus) (UniProt P35349); assay: Allosteric modulation of rat mGlu6 receptor expressed in HEK293 cells coexpressing G protein-activated inward rectifier potassium channel assessed as effect on glutamate-induced thallium flux at 10 uM; format: cell-based
Chain of Metabotropic glutamate receptor 6 (Rattus norvegicus) (P35349 whole entry): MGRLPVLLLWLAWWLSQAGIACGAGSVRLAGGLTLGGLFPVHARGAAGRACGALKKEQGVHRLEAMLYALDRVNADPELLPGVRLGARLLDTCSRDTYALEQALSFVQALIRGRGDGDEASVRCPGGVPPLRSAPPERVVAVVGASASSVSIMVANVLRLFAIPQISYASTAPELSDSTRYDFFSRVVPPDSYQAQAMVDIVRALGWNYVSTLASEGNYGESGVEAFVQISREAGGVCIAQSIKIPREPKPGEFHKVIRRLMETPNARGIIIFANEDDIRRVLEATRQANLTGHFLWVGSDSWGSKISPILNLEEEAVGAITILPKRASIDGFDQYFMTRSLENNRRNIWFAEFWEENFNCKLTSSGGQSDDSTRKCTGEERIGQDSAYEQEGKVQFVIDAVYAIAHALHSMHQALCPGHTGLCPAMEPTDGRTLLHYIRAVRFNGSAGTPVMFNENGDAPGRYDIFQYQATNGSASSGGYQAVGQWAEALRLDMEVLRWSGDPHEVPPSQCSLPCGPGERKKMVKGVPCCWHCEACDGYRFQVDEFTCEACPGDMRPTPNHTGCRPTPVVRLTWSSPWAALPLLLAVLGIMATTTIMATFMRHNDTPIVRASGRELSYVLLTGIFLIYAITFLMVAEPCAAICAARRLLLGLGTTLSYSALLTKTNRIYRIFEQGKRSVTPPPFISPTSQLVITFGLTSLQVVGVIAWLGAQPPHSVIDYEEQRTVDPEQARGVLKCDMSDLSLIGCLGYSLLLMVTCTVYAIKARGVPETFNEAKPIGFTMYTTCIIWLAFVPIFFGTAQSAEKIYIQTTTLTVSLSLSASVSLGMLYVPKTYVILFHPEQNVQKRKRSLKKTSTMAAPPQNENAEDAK

[20] = biological target: Alpha-1D adrenergic receptor (Homo sapiens) (UniProt P25100); assay: Displacement of [3H]-Prazosin from human recombinant adrenergic alpha1D receptor expressed in HEK293 cells at 10 uM relative to control; format: cell-based
Chain of Alpha-1D adrenergic receptor (Homo sapiens) (P25100 whole entry): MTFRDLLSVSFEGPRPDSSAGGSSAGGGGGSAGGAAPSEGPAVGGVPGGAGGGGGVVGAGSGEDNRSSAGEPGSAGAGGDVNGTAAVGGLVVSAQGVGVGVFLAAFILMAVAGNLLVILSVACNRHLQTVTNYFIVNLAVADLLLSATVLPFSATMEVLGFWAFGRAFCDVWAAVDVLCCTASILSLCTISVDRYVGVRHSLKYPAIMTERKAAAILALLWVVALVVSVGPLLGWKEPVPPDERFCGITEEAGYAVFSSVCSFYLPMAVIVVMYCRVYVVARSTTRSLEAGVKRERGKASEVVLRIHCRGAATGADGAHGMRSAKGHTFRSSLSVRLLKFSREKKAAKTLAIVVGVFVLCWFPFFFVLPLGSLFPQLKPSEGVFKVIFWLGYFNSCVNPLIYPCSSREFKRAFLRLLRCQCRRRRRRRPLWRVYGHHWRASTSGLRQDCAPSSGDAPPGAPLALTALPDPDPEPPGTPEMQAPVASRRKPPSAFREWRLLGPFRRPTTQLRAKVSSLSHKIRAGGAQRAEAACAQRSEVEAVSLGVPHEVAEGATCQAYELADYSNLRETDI

[21] = biological target: Glutamate NMDA receptor (Rattus norvegicus) (UniProt P35439+Q00959+Q00960+Q00961+Q62645+Q8VHN2+Q9R1M7); assay: Displacement of [3H]-MDL 105,519 from NMDA receptor glycine binding site in rat cerebral cortex at 10 uM relative to control; format: tissue-based; how it was run: as §1
[22] = biological target: Acetylcholine receptor subunit alpha (Homo sapiens) (UniProt P02708); assay: Displacement of [125I]-alpha-Bungarotoxin from nicotinic acetylcholine alpha1 receptor bungarotoxin binding site in human RD cells at 10 uM relative to control; format: cell-based; how it was run: as §1
Chain of Acetylcholine receptor subunit alpha (Homo sapiens) (P02708 whole entry): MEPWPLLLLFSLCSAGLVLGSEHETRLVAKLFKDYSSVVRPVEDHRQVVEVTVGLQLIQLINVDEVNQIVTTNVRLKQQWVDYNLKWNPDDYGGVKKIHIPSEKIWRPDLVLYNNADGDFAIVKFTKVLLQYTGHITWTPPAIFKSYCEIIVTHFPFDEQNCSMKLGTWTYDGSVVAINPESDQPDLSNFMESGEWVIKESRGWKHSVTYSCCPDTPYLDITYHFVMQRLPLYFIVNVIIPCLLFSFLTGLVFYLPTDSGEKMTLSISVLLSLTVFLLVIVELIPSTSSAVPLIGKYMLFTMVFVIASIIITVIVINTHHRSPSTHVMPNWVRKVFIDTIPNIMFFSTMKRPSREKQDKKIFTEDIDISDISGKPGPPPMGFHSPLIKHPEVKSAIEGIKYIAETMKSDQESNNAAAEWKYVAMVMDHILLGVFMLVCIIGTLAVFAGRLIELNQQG

[23] = biological target: Platelet-activating factor receptor (Homo sapiens) (UniProt P25105); assay: Displacement of [3H]-PAF from platelet activating factor receptor in human platelets at 10 uM relative to control; how it was run: as §1
Chain of Platelet-activating factor receptor (Homo sapiens) (P25105 whole entry): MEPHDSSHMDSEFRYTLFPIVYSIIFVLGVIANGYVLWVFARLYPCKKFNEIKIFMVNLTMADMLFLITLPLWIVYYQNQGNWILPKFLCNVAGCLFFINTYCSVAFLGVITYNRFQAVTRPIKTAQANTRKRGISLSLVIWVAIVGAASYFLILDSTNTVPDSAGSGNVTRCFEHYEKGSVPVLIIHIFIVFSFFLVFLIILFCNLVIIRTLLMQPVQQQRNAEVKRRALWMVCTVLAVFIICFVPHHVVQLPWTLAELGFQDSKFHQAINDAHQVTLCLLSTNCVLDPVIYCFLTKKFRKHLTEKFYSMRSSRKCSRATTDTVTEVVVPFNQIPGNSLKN

[24] = biological target: D(2) dopamine receptor (Homo sapiens) (UniProt P14416); assay: Displacement of [3H]-Spiperone from human recombinant dopamine D2S receptor expressed in CHO cells at 10 uM relative to control; format: cell-based
[25] = biological target: Endothelin receptor type B (Homo sapiens) (UniProt P24530); assay: Displacement of [125I]-Endothelin-1 from human recombinant ETB receptor expressed in CHO-K1 cells at 10 uM relative to control; format: cell-based; how it was run: as §1
Chain of Endothelin receptor type B (Homo sapiens) (P24530 whole entry): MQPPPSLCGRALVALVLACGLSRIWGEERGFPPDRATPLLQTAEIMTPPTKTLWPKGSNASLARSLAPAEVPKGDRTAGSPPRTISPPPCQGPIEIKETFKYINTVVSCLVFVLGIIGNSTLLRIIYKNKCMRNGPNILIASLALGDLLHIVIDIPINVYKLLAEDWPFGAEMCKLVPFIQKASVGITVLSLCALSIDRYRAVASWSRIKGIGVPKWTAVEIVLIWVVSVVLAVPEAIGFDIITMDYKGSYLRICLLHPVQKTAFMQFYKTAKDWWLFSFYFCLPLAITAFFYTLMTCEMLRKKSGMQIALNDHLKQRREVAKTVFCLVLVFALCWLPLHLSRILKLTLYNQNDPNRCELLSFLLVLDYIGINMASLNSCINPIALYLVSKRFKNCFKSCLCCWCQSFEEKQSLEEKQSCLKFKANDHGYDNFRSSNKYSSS

[26] = species: Rattus norvegicus; assay: Displacement of [3H]-Batrachotoxin from sodium channel site 2 in rat brain at 10 uM relative to control; format: tissue-based; how it was run: as §1
[27] = biological target: Substance-P receptor (Homo sapiens) (UniProt P25103); assay: Displacement of [3H]-Substance P from human recombinant tachykinin NK1 receptor expressed in CHO cells at 10 uM relative to control; format: cell-based
Chain of Substance-P receptor (Homo sapiens) (P25103 whole entry): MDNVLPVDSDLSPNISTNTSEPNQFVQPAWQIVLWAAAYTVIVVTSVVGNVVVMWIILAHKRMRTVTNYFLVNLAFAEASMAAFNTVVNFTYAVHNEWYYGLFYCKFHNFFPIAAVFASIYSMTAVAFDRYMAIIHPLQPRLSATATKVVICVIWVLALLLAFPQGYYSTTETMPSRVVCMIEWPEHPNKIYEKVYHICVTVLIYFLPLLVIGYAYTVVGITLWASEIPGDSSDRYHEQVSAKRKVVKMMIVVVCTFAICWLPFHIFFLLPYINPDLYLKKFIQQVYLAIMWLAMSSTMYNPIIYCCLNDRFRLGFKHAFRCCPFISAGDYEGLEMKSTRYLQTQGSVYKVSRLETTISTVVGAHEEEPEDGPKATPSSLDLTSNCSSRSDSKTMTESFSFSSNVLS

[28] = biological target: Muscarinic acetylcholine receptor M2 (Homo sapiens) (UniProt P08172); assay: Displacement of [3H]-N-Methylscopolamine from human recombinant muscarinic M2 receptor expressed in CHO-K1 cells at 10 uM relative to control; format: cell-based; how it was run: as §1
Chain of Muscarinic acetylcholine receptor M2 (Homo sapiens) (P08172 whole entry): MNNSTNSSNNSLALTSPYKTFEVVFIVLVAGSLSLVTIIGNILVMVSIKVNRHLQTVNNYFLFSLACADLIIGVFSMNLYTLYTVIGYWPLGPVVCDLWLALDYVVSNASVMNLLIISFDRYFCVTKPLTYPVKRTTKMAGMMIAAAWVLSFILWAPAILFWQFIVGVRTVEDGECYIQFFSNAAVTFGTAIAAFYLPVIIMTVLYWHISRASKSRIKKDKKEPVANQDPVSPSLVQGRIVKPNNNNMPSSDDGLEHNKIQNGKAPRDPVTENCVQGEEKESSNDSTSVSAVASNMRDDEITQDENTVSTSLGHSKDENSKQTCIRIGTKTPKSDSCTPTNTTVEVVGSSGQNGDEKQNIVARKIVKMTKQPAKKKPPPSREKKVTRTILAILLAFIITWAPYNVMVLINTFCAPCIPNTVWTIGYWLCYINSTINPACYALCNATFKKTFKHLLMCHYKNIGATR

[29] = test system: Plasma; assay: Cmax in CD-1 mouse plasma at 10 mg/kg, ip by LC-MS/MS analysis; format: ADME, organism-based; design: dose 10 mg/kg, route intraperitoneal; conditions: in vivo
[30] = biological target: Mu-type opioid receptor (Homo sapiens) (UniProt P35372); assay: Displacement of [3H]-Diprenorphine from human recombinant mu opioid receptor expressed in CHO-K1 cells at 10 uM relative to control; format: cell-based; how it was run: as §1
[31] = biological target: Beta-1 adrenergic receptor (Homo sapiens) (UniProt P08588); assay: Displacement of [125I]-Cyanopindolol from human recombinant adrenergic beta1 receptor expressed in CHO-K1 cells at 10 uM relative to control; format: cell-based; how it was run: as §1
Chain of Beta-1 adrenergic receptor (Homo sapiens) (P08588 whole entry, looked up): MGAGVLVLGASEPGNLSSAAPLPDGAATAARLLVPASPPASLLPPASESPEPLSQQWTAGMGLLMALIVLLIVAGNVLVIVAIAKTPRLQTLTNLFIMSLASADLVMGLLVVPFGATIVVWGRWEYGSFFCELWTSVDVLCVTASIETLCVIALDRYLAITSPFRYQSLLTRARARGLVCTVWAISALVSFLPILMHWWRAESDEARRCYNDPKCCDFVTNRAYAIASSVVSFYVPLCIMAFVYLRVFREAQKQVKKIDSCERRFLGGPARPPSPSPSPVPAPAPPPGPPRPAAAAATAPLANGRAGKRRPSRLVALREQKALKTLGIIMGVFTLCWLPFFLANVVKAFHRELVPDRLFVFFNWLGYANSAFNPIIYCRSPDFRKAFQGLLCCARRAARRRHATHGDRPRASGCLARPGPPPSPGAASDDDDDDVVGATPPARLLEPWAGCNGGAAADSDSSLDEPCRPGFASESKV

[32] = biological target: L-type calcium channel, benzothiazepine binding site (Rattus norvegicus, UniProt P22002+P27732+Q02485); assay: Displacement of [3H]-Diltiazem from L-Type calcium channel benzothiazepine binding site in rat brain at 10 uM relative to control; format: tissue-based; conditions: probe [3H]-Diltiazem
[33] = species: Rattus norvegicus; assay: Displacement of [3H]-Rolipram from rolipram binding site in rat brain at 10 uM relative to control; format: tissue-based

Cc1csc(NC(=O)c2cc(F)cc(Oc3cncnc3)c2)n1
inhibition [1]: > 35% | inhibition [2]: > 35% | inhibition [3]: > 35% | inhibition [4]: > 35% | inhibition [5]: > 35% | Activity [6]: inactive | inhibition [7]: > 35% | inhibition [8]: > 35% | inhibition [9]: > 35% | inhibition [10]: Dose-dependent effect | inhibition [11]: > 35% | inhibition [12]: > 35% | inhibition [13]: > 35% | AUC [14]: 696 ng·h/g | inhibition [15]: > 35% | inhibition [16]: > 35% | Activity [17]: inactive | inhibition [18]: > 35% | Activity [19]: inactive | inhibition [20]: > 35% | inhibition [21]: > 35% | inhibition [22]: > 35% | inhibition [23]: > 35% | inhibition [24]: > 35% | inhibition [25]: > 35% | inhibition [26]: > 35% | inhibition [27]: > 35% | inhibition [28]: > 35% | Cmax [29]: 1450 ng/mL | inhibition [30]: > 35% | inhibition [31]: > 35% | inhibition at 10 µM [32]: > 35% | inhibition [33]: > 35%
